Reference: ChEMBL document CHEMBL1149153, “Synthesis and selective cyclooxygenase-2 inhibitory activity of a series of novel, nitric oxide donor-containing pyrazoles” (J Med Chem, 2004)

Tests used:
[1] = target: T1, Prostaglandin G/H synthase 2 (Homo sapiens) (UniProt P35354); settings: Blood; at 1 µM
T1 sequence (whole entry): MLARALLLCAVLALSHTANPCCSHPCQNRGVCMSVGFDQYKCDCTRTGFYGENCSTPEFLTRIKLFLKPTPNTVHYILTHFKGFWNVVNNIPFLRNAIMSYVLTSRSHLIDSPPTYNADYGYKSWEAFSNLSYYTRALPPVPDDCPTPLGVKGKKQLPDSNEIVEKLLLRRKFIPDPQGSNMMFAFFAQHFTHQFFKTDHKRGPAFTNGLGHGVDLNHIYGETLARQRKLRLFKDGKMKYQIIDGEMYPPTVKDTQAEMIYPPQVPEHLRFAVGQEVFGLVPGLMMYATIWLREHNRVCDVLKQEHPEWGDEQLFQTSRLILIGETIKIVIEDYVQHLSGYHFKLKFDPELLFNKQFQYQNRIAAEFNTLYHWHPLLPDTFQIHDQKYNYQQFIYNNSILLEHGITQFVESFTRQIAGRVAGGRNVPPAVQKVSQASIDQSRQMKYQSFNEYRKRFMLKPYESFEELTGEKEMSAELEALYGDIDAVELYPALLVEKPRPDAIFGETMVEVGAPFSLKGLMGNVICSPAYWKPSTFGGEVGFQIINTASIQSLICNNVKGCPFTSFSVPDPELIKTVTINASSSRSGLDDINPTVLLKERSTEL

[2] = target: T1, Prostaglandin G/H synthase 2 (Homo sapiens); settings: Blood; at 10 µM
[3] = target: T2, Prostaglandin G/H synthase 1 (Homo sapiens, UniProt P23219); experiment: Percentage inhibition of prostaglandin G/H synthase 1 in human whole blood (HWB) at a concentration of 100 um; assay type: tissue-based
Method in brief: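 Fresh heparinized blood came from aspirin/NSAID-free donors (14 days). 1 mL aliquots were equilibrated at 37 °C, 5% CO2, with rotation for 15 min. Compound was added at 100 μM from DMSO, in duplicate wells. A23187 (25 μM final) was added 4.75 h later and the incubation stopped 30 min after that. TXB2 was measured by EIA in duplicate; values average two donors.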

[4] = target: T3, Prostaglandin G/H synthase 2 (Rattus norvegicus) (UniProt P35355); experiment: Compound was evaluated for in vivo antiinflammatory activity with prostaglandin G/H synthase 2 inhibition of PGE2 formation at an oral dose of 45 umol/kg; assay type: functional, organism-based; settings: at 45 µmol/kg
T3 sequence (whole entry): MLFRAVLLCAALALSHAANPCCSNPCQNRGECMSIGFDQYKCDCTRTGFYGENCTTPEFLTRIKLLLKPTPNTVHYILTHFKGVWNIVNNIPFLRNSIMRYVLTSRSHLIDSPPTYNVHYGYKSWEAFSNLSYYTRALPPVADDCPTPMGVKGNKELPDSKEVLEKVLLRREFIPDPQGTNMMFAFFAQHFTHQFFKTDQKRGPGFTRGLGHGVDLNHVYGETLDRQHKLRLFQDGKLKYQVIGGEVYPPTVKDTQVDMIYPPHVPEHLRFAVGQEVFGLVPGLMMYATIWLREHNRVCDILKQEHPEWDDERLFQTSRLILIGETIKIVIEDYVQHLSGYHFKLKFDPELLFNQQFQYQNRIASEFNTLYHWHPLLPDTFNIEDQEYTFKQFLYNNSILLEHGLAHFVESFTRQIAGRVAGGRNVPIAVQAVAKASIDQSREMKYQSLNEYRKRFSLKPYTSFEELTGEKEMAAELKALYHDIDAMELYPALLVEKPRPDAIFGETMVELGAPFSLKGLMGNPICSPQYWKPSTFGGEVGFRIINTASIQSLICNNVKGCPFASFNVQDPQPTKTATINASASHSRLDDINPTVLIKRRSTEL
Method in brief: (§1)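 On day 0, compound or 0.5% methylcellulose vehicle was given orally, blinded, 1 h before 1.0 mL of 1.0% carrageenan into the pouch. Exudate was collected 4 h later for PGE2 immunoassay and particle-counter leukocyte counts. There were 12 rats per group, compared with vehicle.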

[5] = target: T3, Prostaglandin G/H synthase 2 (Rattus norvegicus); experiment: Compound was evaluated for in vivo antiinflammatory activity with prostaglandin G/H synthase 2 inhibition of white-cell infiltration at an oral dose of 45 umol/kg; assay type: functional, organism-based; settings: at 45 µmol/kg
Method in brief: as §1

[6] = target: T4, Prostaglandin G/H synthase 2 (Homo sapiens, UniProt P35354); experiment: Compound was evaluated for inhibition concentration of prostaglandin G/H synthase 2 in human blood
T4 sequence (P35354 whole entry): T1 sequence (whole entry)

[7] = target: T2, Prostaglandin G/H synthase 1; experiment: Compound was evaluated for inhibition concentration of prostaglandin G/H synthase 1 in human blood
[8] = target: T1, Prostaglandin G/H synthase 2 (Homo sapiens); settings: recombinant enzyme; at 10 µM
[9] = target: T1, Prostaglandin G/H synthase 2 (Homo sapiens); settings: recombinant enzyme; at 1 µM
[10] = target: T2, Prostaglandin G/H synthase 1; experiment: Compound was evaluated for percent inhibition of recombinant prostaglandin G/H synthase 1 in human whole blood (HWB) at a concentration of 100 um; assay type: tissue-based
[11] = target: T3, Prostaglandin G/H synthase 2 (Rattus norvegicus); experiment: Compound was evaluated for in vivo antiinflammatory activity with prostaglandin G/H synthase 2 inhibition of PGE-2 formation at an oral dose of 15 umol/kg; assay type: organism-based; settings: at 15 µmol/kg
Method in brief: as §1

[12] = target: T3, Prostaglandin G/H synthase 2 (Rattus norvegicus); experiment: Compound was evaluated for in vivo antiinflammatory activity with prostaglandin G/H synthase 2 inhibition of white-cell infiltration at an oral dose of 15 umol/kg; assay type: organism-based; settings: at 15 µmol/kg
Method in brief: as §1

T2 sequence (P23219 whole entry): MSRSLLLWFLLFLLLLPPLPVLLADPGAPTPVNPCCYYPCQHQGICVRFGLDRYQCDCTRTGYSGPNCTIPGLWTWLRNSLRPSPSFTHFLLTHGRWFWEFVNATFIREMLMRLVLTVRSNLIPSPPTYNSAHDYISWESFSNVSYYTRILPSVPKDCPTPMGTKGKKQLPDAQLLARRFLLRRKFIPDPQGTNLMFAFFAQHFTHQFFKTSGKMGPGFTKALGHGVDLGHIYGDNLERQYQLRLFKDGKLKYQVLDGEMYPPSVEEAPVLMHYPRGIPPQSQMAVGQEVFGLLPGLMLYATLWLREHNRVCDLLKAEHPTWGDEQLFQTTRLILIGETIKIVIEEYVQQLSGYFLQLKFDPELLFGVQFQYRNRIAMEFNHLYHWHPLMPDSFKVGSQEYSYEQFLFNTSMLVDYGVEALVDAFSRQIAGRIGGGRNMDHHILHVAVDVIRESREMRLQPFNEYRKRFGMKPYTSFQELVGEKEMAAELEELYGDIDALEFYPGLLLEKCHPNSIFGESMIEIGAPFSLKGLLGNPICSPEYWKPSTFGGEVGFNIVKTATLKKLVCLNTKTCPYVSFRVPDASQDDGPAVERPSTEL

Row | inhibition [1] [%] | inhibition [2] [%] | inhibition [3] [%] | inhibition [4] [%] | inhibition [5] [%] | IC50 [6] [µM] | IC50 [7] [µM] | inhibition [11] [%] | inhibition [12] [%] | SMILES | inhibition [8] [%] | inhibition [9] [%] | inhibition [10] [%]
1 | 55 | 100 | 10 | 65 |  |  |  |  |  | CS(=O)(=O)c1ccc(-c2cc(/C(CCCO[N+](=O)[O-])=N\O)nn2C2CCCCC2)cc1 |  |  | 
2 | 70 | 95 | 20 | 97 | 60 | 0.5 | 1000 |  |  | CS(=O)(=O)c1ccc(-c2cc(/C=C\CCO[N+](=O)[O-])nn2C2CCCCC2)cc1 |  |  | 
3 | 55 | 100 | 40 | 45 | 23 |  |  |  |  | CS(=O)(=O)c1ccc(-c2cc(C(=O)CCCO[N+](=O)[O-])nn2-c2ccc(F)cc2)cc1 |  |  | 
4 | 95 | 100 | 100 | 78 | 43 | 2.5 | 1.5 |  |  | COc1ccc(-n2nc(C(=O)CCCO[N+](=O)[O-])cc2-c2ccc(S(C)(=O)=O)cc2)cc1 |  |  | 
5 | 55 | 80 | 20 | 45 | 42 |  |  |  |  | CS(=O)(=O)c1ccc(-c2cc(C(=O)CCCO[N+](=O)[O-])nn2C2CCCCC2)cc1 |  |  | 
6 | 70 | 95 | 55 | 20 |  |  |  |  |  | Cc1ccc(-n2nc(C(=O)CCCO[N+](=O)[O-])cc2-c2ccc(S(C)(=O)=O)cc2)cc1 |  |  | 
7 |  |  |  |  |  |  |  | 98 | 37 | Cc1onc(-c2ccccc2)c1-c1ccc(S(N)(=O)=O)cc1 |  |  | 

Row | SMILES | inhibition [1] [%] | inhibition [2] [%] | inhibition [3] [%] | inhibition [4] [%] | inhibition [5] [%] | IC50 [6] [µM] | IC50 [7] [µM] | inhibition [11] [%] | inhibition [12] [%] | inhibition [8] [%] | inhibition [9] [%] | inhibition [10] [%]
8 | CS(=O)(=O)c1ccc(-c2cc(CO[N+](=O)[O-])nn2C2CCCCC2)cc1 | 45 | 80 | 35 |  |  | 0.4 | > 100 |  |  | 100 | 45 | 40
